Experimental data collected from several papers.
Compare with care: the assays were run in different laboratories.
Target: Serine/threonine-protein kinase TAO2 (TAOK2, Homo sapiens, UniProt Q9UL54)
One construct used (Q9UL54 1-1235): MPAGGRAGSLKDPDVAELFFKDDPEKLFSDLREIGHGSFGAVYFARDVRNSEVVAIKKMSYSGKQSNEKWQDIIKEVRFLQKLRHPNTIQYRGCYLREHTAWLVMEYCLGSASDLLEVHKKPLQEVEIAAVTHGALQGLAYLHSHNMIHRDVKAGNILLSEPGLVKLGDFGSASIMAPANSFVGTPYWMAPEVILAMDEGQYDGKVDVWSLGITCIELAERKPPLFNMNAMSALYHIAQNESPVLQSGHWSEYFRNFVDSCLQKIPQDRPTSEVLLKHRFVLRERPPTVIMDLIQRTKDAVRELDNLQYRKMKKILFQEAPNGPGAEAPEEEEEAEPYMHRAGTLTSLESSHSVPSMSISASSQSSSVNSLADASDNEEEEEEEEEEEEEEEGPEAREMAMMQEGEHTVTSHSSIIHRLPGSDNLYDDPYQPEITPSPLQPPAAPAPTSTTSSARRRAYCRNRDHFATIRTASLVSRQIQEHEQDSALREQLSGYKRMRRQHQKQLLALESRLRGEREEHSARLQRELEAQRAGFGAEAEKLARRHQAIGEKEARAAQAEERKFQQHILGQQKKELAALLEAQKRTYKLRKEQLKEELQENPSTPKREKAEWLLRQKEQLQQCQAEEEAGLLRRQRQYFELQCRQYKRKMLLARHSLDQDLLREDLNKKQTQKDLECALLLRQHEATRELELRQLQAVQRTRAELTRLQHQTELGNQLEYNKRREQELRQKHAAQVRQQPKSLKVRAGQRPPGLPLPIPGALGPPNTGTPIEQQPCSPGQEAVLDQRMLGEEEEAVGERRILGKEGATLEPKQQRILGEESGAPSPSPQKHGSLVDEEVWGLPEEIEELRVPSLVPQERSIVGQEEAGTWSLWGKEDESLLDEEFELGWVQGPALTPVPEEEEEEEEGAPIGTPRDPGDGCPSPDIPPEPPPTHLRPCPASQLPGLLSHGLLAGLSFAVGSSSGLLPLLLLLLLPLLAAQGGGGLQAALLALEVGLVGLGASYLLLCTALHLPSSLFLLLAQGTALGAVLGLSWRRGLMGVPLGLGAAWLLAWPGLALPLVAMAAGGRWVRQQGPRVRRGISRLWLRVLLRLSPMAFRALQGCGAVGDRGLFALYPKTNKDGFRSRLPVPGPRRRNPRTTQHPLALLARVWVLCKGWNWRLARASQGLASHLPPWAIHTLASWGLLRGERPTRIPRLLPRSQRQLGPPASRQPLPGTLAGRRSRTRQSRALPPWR

SMILES	observed	technique	tested at	remaining binding
CCOC(=O)c1cc2cc(-c3cc(C(=O)NCc4ccc(C(=O)O)cc4)nn3C)ccc2[nH]1	cell-free assay	competition with immobilised ligand	0.1 µM	90%
O=C(Nc1c[nH]nc1C(=O)NC1CCNCC1)c1cc(F)cc(F)c1	binding	competition with immobilised ligand	1 µM	61%
COc1cnc(Nc2cccc(S(N)(=O)=O)c2)nc1N1CCN(c2ccccc2)C(=O)C1	binding	competition with immobilised ligand	1 µM	95%
N[C@H]1CCN(c2nccc(-c3cnn4ncccc34)n2)C1	binding		1 µM	52%
Cc1cnc(Nc2ccc(C(=O)N3CCC(N4CCCC4)CC3)cc2)nc1-c1cc2ccccc2s1	binding	competition with immobilised ligand	1 µM	29%
COc1cnc(Nc2cccc(S(N)(=O)=O)c2)nc1N1CCN(c2ccccc2)CC1	binding	competition with immobilised ligand	1 µM	86%
CCN1CCN(Cc2ccc(C(=O)Nc3ccc(C)c(Oc4ccc5c(c4)CC(=O)N5)c3)cc2C(F)(F)F)CC1	binding	competition with immobilised ligand	1 µM	100%
O=S(=O)(NC1CCC(c2cc(F)ccc2F)(S(=O)(=O)c2ccc(Cl)cc2)CC1)C(F)(F)F (stereo not shown)	cell-free assay	competition with immobilised ligand	1 µM	100%
CN(C)c1nccc(-c2cnn3ncccc23)n1	binding		1 µM	85%
Cc1nc(C2CCN(C(=O)c3ccc(OC(F)(F)F)cc3N)CC2)c2ncc(N3CCN(C)CC3)cc2n1	cell-free assay	competition with immobilised ligand	1 µM	100%
O=C(NCCCN1CCOCC1)c1ccc(Nc2ncc(Cl)c(-c3ccc(Cl)s3)n2)cc1	binding	competition with immobilised ligand	1 µM	69%
CC(=O)Nc1c(C(C)=O)c(=O)n(C)c2nc(-c3ccc(Cl)cc3Cl)c(-c3ccc(Cl)cc3)cc12	cell-free assay	competition with immobilised ligand	1 µM	88%
COc1ccnn2ncc(-c3ccnc(N(C)C)n3)c12	binding		1 µM	85%
COc1ncc2cc3ccccc3nc2c1C#N	cell-free assay	competition with immobilised ligand	5 µM	93%
CNCc1ccccc1-c1csc([C@H](C)Nc2nc(C)nc3cc(OC)c(OC)cc23)c1	cell-free assay	competition with immobilised ligand	1 µM	90%
C[C@@H](c1ccc(-n2cnc3c(N)ncnc32)cc1)N1CCc2nn(C)c(Cc3ccccc3)c2C1=O	binding	competition with immobilised ligand	0.1 µM	70%
F[C@@H]1CCN(c2nccc(-c3cnn4ncccc34)n2)C1	binding		1 µM	100%
O=C(c1ccc(Nc2ncc(Cl)c(-c3cc4ccccc4s3)n2)cc1)N1CCC(N2CCCC2)CC1	binding	competition with immobilised ligand	1 µM	66%
c1cnn2ncc(-c3ccnc(N4CCC45COC5)n3)c2c1	binding		1 µM	71%
O=C(O)[C@H]1[C@H](Cn2nnc3ccccc3c2=O)CC[C@@H]1C(=O)c1ccc(OCCC2CCOCC2)cc1	cell-free assay	competition with immobilised ligand	1 µM	100%
CN(c1nccc(-c2cnn3ncccc23)n1)C1CC1	binding		1 µM	100%
c1cncc(-c2cccc(Nc3nccc(NC4CCCCC4)n3)c2)c1	binding	competition with immobilised ligand	10 µM	94%
